Source: PubChem
Rows were chosen to be rich in hits. Some 3.5% of all compounds tested hit in one or more screens of this group.
RGS4 block: inhibitors of human RGS4. P49798. HEK293 M3R/RGS4 inducible, Fluo-4 calcium flux; stronger effect = higher value; triggered by carbachol at its EC20. B-score at 10 µM. 310,000 compounds, 0.45% hits. AID 463165;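 active means B-score, a plate-corrected calcium signal, over three deviations above library mean, with baseline fluorescence within five deviations of library mean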;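 further: RGS4 expression induced by doxycycline in cells with stable M3 receptor; B-score is computed from the integrated fluorescence ratio over baseline after carbachol; higher B-score means a larger calcium signal and so more RGS4 inhibition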
Target sequence (P49798 whole entry, looked up): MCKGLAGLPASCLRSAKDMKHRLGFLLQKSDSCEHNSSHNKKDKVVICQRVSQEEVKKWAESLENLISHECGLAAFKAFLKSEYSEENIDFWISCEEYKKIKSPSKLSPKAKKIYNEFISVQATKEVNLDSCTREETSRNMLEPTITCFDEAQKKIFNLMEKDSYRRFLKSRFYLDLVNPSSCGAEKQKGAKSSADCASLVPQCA
MrgX1 allo act: human MrgX1 positive allosteric modulation, primary screen | B-score at 10 µM | Q96LB2 | AID 588675 | MrgX1-HEK293, Fluo-4 calcium flux, FDSS; stronger effect = higher value | 310,000 compounds, 0.63% hits;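 active means plate-corrected calcium response at least 3 library SD above typical, normal starting fluorescence, not activating the receptor alone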;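 further: compound read alongside a low EC10 to EC30 dose of BAM8-22 agonist; peak minus trough fluorescence over baseline measured at the second addition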
Target sequence (Q96LB2 whole entry, looked up): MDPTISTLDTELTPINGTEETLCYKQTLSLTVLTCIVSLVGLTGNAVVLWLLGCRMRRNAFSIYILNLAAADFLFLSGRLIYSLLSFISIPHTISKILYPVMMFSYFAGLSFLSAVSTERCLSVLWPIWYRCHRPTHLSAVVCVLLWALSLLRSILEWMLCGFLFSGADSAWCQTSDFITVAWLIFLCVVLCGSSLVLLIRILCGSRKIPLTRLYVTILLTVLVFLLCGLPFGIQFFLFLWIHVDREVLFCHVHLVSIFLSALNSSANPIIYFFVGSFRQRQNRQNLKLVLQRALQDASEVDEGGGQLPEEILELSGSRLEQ
RGS4 act: RGS4 potentiation or activation | B-score at 10 µM | HEK293 M3R/inducible RGS4, carbachol calcium flux Fluo4; stronger effect = lower value | AID 463111 | 310,000 compounds, 0.92% hits;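 active means B-score of the integrated calcium signal more than 4 SD below the library mean, with starting fluorescence not abnormally high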;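 further: negative B-score means reduced calcium response which marks RGS4 activation or potentiation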
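System – HEK293 FlpIn-TREx cells, stable M3R, doxycycline-inducible RGS4 · Reagent – ECmax carbachol challenge · Times – compound preincubation 20 min at room temperature before agonist · Technique – Fluo4 fluorescence kinetic imaging of calcium · Measure – B score of integrated Fluo4 ratio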
MrgX1 agonist: agonists of human MrgX1 receptor; 310,000 compounds, 0.44% hits; B-score at 10 µM; AID 588627; MrgX1-HEK293 cells, Fluo-4 calcium fluorescence, agonist mode; stronger effect = higher value; Q96LB2;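 active means calcium response B-score plate-corrected fluorescence ratio at least 3 library SD, with starting fluorescence B-score inside 5 SD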
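Assay system: stable human MrgX1 HEK293 cell line. Quantity: 15,000 cells per well. Schedule: cells plated overnight, dye loaded 0.5 h 37 °C, 0.5 h room temperature. Detection: Fluo-4 NW calcium-flux fluorescence, kinetic read. Read-out basis: peak-minus-minimum fluorescence over baseline, converted to B scores. Control set: positive and negative control wells on each plate.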
MrgX1 antagonist: human MrgX1 receptor antagonism, primary screen; Q96LB2; MRGX1-HEK293 calcium flux, Fluo-4, BAM8-22 antagonism; stronger effect = lower value; B-score at 10 µM; 310,000 compounds, 1.3% hits; AID 588676;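 active means calcium-response B-score plate-corrected more than 3 library SD below zero, starting fluorescence within 5 deviations, no agonist response on first addition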;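 further: peak minus trough fluorescence over baseline after final BAM8-22 challenge near maximal dose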
MrgX1 antag conf: human MrgX1 receptor antagonism, re-confirmation screen; remaining BAM8-22 calcium response % of control (stronger effect = lower value), % at 10 µM; MrgX1-HEK293, BAM8-22 calcium flux, Fluo-4; stronger effect = lower value; 2,300 compounds, 19% hits; shares compounds with MrgX1 antagonist; AID 602420;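 active means remaining agonist calcium response no higher than 100% minus 3 SD of agonist-only control wells, with starting fluorescence near control levels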;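 further: agonist BAM8-22 given at a near maximal EC90 to ECmax level; peak minus minimum fluorescence divided by baseline after agonist addition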
HEK293 Ca flux: MrgX1 antagonist counter-screen hit in parental HEK293 cells | AID 624111 | Fluo-4 calcium fluorescence, FDSS | 4,000 compounds, 2% hits | shares compounds with MrgX1 antagonist | fluorescence ratio F(max-min)/F0 at 10 µM;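 active means duplicate-averaged calcium fluorescence ratio at least three times the standard deviation of buffer wells, a nonspecific response in parental cells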
HEK293 Ca counter: activity in parental HEK293 cells without MrgX1. fluorescence ratio F(max-min)/F0 at 10 µM. parental HEK293 calcium flux, Fluo-4 fluorescence ratio; stronger effect = higher value. shares compounds with MrgX1 antagonist. 4,000 compounds, 0.4% hits;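 active means calcium fluorescence ratio, averaged over duplicates, at least 3 SD of the buffer-well ratio, meaning a nonspecific response in receptor-free cells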;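 further: untransfected parental HEK293 lacking MrgX1 used as counterscreen for MrgX1 allosteric activators; fluorescence change taken during the second addition on a kinetic imager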
HEK293 Ca cntr2: activity in parental HEK293 cells lacking MrgX1 receptor; shares compounds with MrgX1 antagonist; Fluo-4 calcium fluorescence (FDSS); stronger effect = higher value; fluorescence ratio F(max-min)/F0 at 10 µM; 4,000 compounds, 8.7% hits; AID 624115;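 active means calcium fluorescence ratio at least three times the spread of buffer wells, meaning a non-specific response in parental cells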
Starred values were filed as active, the others as inactive; i = inactive; x = no result shown.

SMILES	RGS4 block	MrgX1 allo act	RGS4 act	MrgX1 agonist	MrgX1 antagonist	MrgX1 antag conf	HEK293 Ca flux	HEK293 Ca counter	HEK293 Ca cntr2
CC(=O)Nc1ccc(S(=O)(=O)NCCc2ccccn2)cc1	i	i	i	i	i	x	x	x	x
O=C1c2cnccc2CN1Cc1ccccc1	i	i	i	i	-5.3*	i	i	i	i
COc1ccccc1C(=O)N1C(CC(=O)Nc2cc(Cl)ccc2C)C(=O)NC2CCCCC21 (stereo unspecified)	i	i	i	i	-4.7*	i	i	i	i
COc1ccc(/C=C/C(=O)O)cc1S(=O)(=O)N1CCc2ccccc21	i	i	i	i	i	x	x	x	x
O=C(Nc1ccc(NC(=O)c2cccs2)cc1)c1cccnc1	i	i	i	i	-5.8*	i	i	i	i
O=C(COc1ccccc1)OCC(=O)N1CCCc2ccccc21	i	i	i	i	-6.1*	i	i	i	i
COc1ccc(C(c2nnnn2Cc2ccccc2)N2CCN(c3ccccc3)CC2)cc1 (stereo unspecified)	i	i	i	i	i	x	x	x	x
Cc1c(C(=O)N(C)C)c2cc(Cl)ccc2n1O	i	i	i	i	-5*	i	i	i	i
Cc1cccc(N2CCN(C(=O)CNC(=O)c3cccc([N+](=O)[O-])c3)CC2)c1C	i	i	i	i	i	x	x	x	x
N/C(=N\OC(=O)c1ccc(Cl)c(Cl)c1)c1cccnc1	i	i	i	i	i	x	x	x	x
CC(=O)Nc1ccc(NCN2C(=O)C3C4CCC(C4)C3C2=O)cc1 (stereo unspecified)	i	i	i	i	i	x	x	x	x
Cc1ccc(C(=O)COC(=O)CCC(=O)Nc2ccccc2Cl)cc1[N+](=O)[O-]	i	i	i	i	i	x	x	x	x
O=C(Nc1ccc(Cl)c(Cl)c1)Nc1ccccc1O	i	i	i	i	-5.5*	i	i	i	i
Cc1ccc(Nc2nnc(SCc3cc(=O)n4ccsc4n3)s2)c(C)c1	i	i	i	i	-7*	i	i	i	i
Fc1cccc(/C=N/Nc2cc(N3CCOCC3)ncn2)c1	i	i	i	i	i	x	x	x	x
Cc1ccccc1C(=O)Oc1ccc(Br)cc1C(=S)N1CCCC1	i	i	i	i	-9.4*	i	i	i	i
COc1ccccc1N1CCN(C(=O)C2CCCO2)CC1 (stereo unspecified)	i	i	i	i	-8.2*	i	i	i	i
CCOC(=O)c1cc2sc(C)cc2n1CC(=O)N(CC)CC	i	i	i	i	i	x	x	x	x
O=C(NCC(=O)N1CCC2(CC1)NCCc1[nH]cnc12)c1ccc(F)cc1	i	i	i	i	i	x	x	x	x
Cc1c(C(=O)O)[nH]c2c1C(=O)CC(c1ccc(Cl)cc1)C2 (stereo unspecified)	i	i	i	i	-4.5*	i	i	i	i
Cc1ccc(S(=O)(=O)CCc2nc3ccccc3[nH]2)cc1C	i	i	i	i	-4.7*	i	i	i	i
Oc1c(C=Nc2cccnc2)sc2ccccc12	i	i	i	i	-4.9*	i	i	i	i
COc1ccccc1OCc1cc(C(=O)NCc2ccc(N3CCCC3=O)cc2)no1	i	i	i	i	i	x	x	x	x
Cc1nc(NC(=O)c2ccccc2)sc1-c1csc(Nc2cccc(F)c2)n1	i	i	i	i	i	x	x	x	x
NC(CC(=O)O)c1cccc(OCc2ccccc2)c1 (stereo unspecified)	x	i	x	i	-5.4*	75%*	i	i	i
SMILES	RGS4 block	MrgX1 allo act	RGS4 act	MrgX1 agonist	MrgX1 antagonist	MrgX1 antag conf	HEK293 Ca flux	HEK293 Ca counter	HEK293 Ca cntr2
NC(=O)c1ccsc1NC(=O)CSc1ccccc1F	i	i	i	i	-4.9*	i	i	i	i
O=C(NNC(=S)NC(=O)c1sc2ccccc2c1Cl)c1ccc(Cl)cc1	i	i	i	i	-18*	i	i	i	i
COC(=O)c1ccc(C2=NOC(C)(c3nnc(Cc4ccccc4)o3)C2)cc1 (stereo unspecified)	i	i	i	i	i	x	x	x	x
Cc1ccc2nc(-c3ccc(N4C(=O)CC(N5CCC(C(N)=O)CC5)C4=O)cc3)sc2c1 (stereo unspecified)	i	i	i	i	i	x	x	x	x
COc1ccc(CC(=O)Nc2cc(=O)n(C)c(=O)n2C)cc1	i	i	i	i	-7.7*	i	i	i	i
Cc1c(C(=O)N/N=C/c2cccnc2)sc(N)c1C#N	i	i	i	i	i	x	x	x	x
CC(C)(C)c1ccc(C(CC(=O)O)NC(=O)Cc2ccc(F)cc2)cc1 (stereo unspecified)	i	i	i	i	i	x	x	x	x
Nc1cccnc1Sc1cc(Cl)c(Cl)cc1Cl	i	i	i	i	-6.5*	i	i	i	i
COc1ccc(CCN(C)S(=O)(=O)c2ccc(Cl)nc2)cc1OC	i	i	i	i	i	x	x	x	x
O=C(Nc1ccccc1)N1CCC(c2ccccc2)C1 (stereo unspecified)	i	i	i	i	i	x	x	x	x
Cc1ccc(C2C3=C(CCCC3=O)N=C3c4ccccc4C(=O)C32)cc1 (stereo unspecified)	i	i	i	i	-16*	i	i	i	i
Cc1ccc(NS(=O)(=O)c2ccc(C(=O)N3CCN(c4ncccn4)CC3)cc2)cc1	i	i	i	i	-5.4*	i	i	i	i
COc1ccc(S(=O)(=O)Nc2cccc(F)c2)cc1C	i	i	i	i	i	x	x	x	x
